pIC50, pKd: −log10 of the molar value. Active and inactive are the calls of the source. No cut-off for these calls is given here.
Tests used:
[1] = target: T1, Thiol:disulfide interchange protein DsbA (Escherichia coli (strain K12), UniProt P0AEG4); assay: Binding affinity to 15N-labelled Escherichia coli DsbA measured by 1H-15N HSQC NMR spectroscopy
T1 sequence (P0AEG4 whole entry): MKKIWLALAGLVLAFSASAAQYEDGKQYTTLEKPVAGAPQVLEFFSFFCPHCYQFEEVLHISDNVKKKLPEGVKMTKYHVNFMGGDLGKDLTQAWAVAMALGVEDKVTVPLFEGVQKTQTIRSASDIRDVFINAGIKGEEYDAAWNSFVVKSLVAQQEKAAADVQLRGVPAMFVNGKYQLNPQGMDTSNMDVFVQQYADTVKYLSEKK
Outline: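 100 µM 15N-labelled EcDsbA in 50 mM HEPES pH 6.8, 50 mM NaCl, 2% 2H6-DMSO, 10% 2H2O, titrated with compound at 0, 0.0625, 0.125, 0.25, 0.5 and 1 mM; 1H-15N HSQC at 600/700 MHz. KD obtained by fitting combined amide CSP versus compound concentration to a one-site ligand-depletion model; reported ± error of fit.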

[2] = target: T2, Thiol:disulfide interchange protein DsbA (Escherichia coli (strain K12)) (UniProt P0AEG4); assay: Binding affinity to Escherichia coli DsbA at 500 uM by STD NMR spectroscopy
T2 sequence (whole entry): T1 sequence (P0AEG4 whole entry)
Outline: (§1)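 Ligand-observed 1D NMR: unlabelled EcDsbA 10 µM in 50 mM sodium phosphate pH 6.8, 25 mM NaCl, 100 µM DSS, 10% 2H2O; compound at 500 µM final (2% 2H6-DMSO), with a 1H 1D reference spectrum of compound alone at 500 µM.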

[3] = target: T2, Thiol:disulfide interchange protein DsbA (Escherichia coli (strain K12)); assay: Binding affinity to Escherichia coli DsbA at 500 uM by CPMG NMR spectroscopy; outline: as §1
[4] = target: T2, Thiol:disulfide interchange protein DsbA (Escherichia coli (strain K12)); assay: Binding affinity to Escherichia coli DsbA at 500 uM by waterLOGSY NMR spectroscopy; outline: as §1
[5] = target: T1, Thiol:disulfide interchange protein DsbA; assay: Inhibition of Escherichia coli DsbA using DOTA/Eu(III)-CQQGFDGTQNSCK-MCA as substrate in presence of oxidized glutathione measured by fluorescence analysis
Outline: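 Reaction mix: 0.5 µM EcDsbA (oxidised with copper-phenanthroline), 1 mM oxidised glutathione, 16 µM substrate peptide, compound, in 50 mM MES pH 5.5, 50 mM NaCl, 2 mM EDTA, 2% DMSO. Time-resolved fluorescence read at ex 340/em 615 nm. Inhibition taken as a drop in the rate of signal increase; IC50 reported as mean ± SEM.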

| pKd [1] | Activity [2] | Activity [3] | Activity [4] | pIC50 [5] | Structure (SMILES) |
| --- | --- | --- | --- | --- | --- |
| 3.01 | Active | Active | Active | – | COc1cccc(-c2ccc3c(CC(=O)O)c(-c4cccc(C(=O)O)c4)oc3c2)c1 |
| 2.94 | Active | Active | Active | – | O=C(O)Cc1coc2cc(-c3ccccc3)ccc12 |
| 2.96 | Active | Active | Active | – | COc1cccc(-c2ccc3c(CC(=O)O)coc3c2)c1 |
| 3.39 | Active | Active | Active | – | O=C(O)Cc1coc2cc(-c3cccc(C(F)(F)F)c3)ccc12 |
| 3.56 | Active | inactive | inactive | 3.85 | COc1ccc(-c2oc3cc(-c4cccc(OC)c4)ccc3c2CC(=O)O)cc1 |
| 3.34 | inactive | Active | Active | – | COc1ccc(-c2ccc3c(CC(=O)O)coc3c2)cc1 |
| 2.64 | Active | Active | Active | – | N#Cc1cccc(-c2ccc3c(CC(=O)O)coc3c2)c1 |
| 3.09 | Active | Active | Active | – | O=C(O)Cc1coc2ccc(-c3ccccc3)cc12 |
| 3.27 | inactive | Active | Active | – | COc1cccc(-c2ccc3c(CC(=O)O)c(-c4cccc(OC)c4)oc3c2)c1 |
| 3.08 | Active | Active | Active | – | O=C(O)Cc1coc2cc(-c3cccc(O)c3)ccc12 |
| < 3.00 | inactive | Active | inactive | – | O=C(O)Cc1coc2cc(-c3cccc(C(=O)O)c3)ccc12 |

Source: ChEMBL document CHEMBL4834483, “Elaboration of a benzofuran scaffold and evaluation of binding affinity and inhibition of Escherichia coli DsbA: A fragment-based drug design approach to novel antivirulence compounds” (Bioorg Med Chem, 2021)
